# aDG glyco act: increases alpha dystroglycan glycosylation | activation, % at 10 µM | AID 624168 | Pro5-aDG cells, alpha-DG glycosylation AlphaScreen (IIH6); 0% Pro5, 100% B10-LARGE cell signal | actives 0.22% (n = 360,000);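 active = activation of at least 8% versus controls, or a plate z-score of at least 8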;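 also: Pro5 are CHO cells carrying HIG-tagged alpha-DG that lacks glycosylation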
# NPR2 activator: GC-B (human) receptor activation; P20594; HEK293-GC-B cells, CNP EC30, cGMP TR-FRET; 0% at EC30 CNP, 100% saturating CNP; activation, % at 10 µM; actives 0.11% (n = 370,000); AID 1920062;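 active = activation at 10 µM reaching about 35% in either raw or pattern-adjusted values, limit read from the data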
# NPR1 activator: GC-A (human) enzyme activation | P16066 | HEK293 GC-A cells, cGMP TR-FRET, EC30 ANP; 0% at EC30 ANP, 100% saturating ANP | activation, % at 10 µM | actives 0.14% (n = 370,000) | AID 1671463; in the data active = activation above about 40%
# NR3A LBD binder: modulates the human NR3A ligand-binding domain; Tm shift relative to glycine control, % at 25 µM; AID 1259313; NR3A LBD differential scanning fluorimetry, Tm shift; 0% = protein alone, 100% = glycine-bound protein; actives 2.5% (n = 340,000);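 active = melting temperature shift of at least 10% of the positive control shift, at one fixed dose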
# GASC-1 inh: inhibitors of human GASC-1 (JMJD2C) demethylase; Q9H3R0; GST-JMJD2C(1-420) H3K9me3 demethylation, DELFIA europium; inhibition, % at 2.35 µM; actives 0.069% (n = 330,000);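 active = more than half of a compound's replicate wells show inhibition beyond 50%, single wells judged on their own value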;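 also: signal counts dimethyl H3K9 product captured on neutravidin plate; 0% = median of DMSO wells and 100% = 0.3 times that DMSO median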
# Lipid droplet: hepatic lipid droplet formation modulation; actives 0.4% (n = 240,000); inhibition, % at 6.5 µM; AID 1656; AML12 mouse hepatocytes, oleate lipid droplets, BODIPY imaging;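 active = lipid droplet intensity inhibited by at least 50%, with more than 500 cells counted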
#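 Material: mouse AML12 hepatocyte cell line, fixed after treatment; Timing: compound with oleate, overnight; Technique: high-content imaging of BODIPY-stained droplets and DAPI nuclei; Probe or stimulus: oleate, 100 µM final; Dosing: compound at 6.5 µM only.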
# Numbers without * were called inactive; . = not tested or not shown. Hits are enriched below; roughly 3% of the tested compounds scored in any of these assays.
SMILES,aDG glyco act,NPR2 activator,NPR1 activator,NR3A LBD binder,GASC-1 inh,Lipid droplet
COC(=O)[C@]12C[C@H](CC(=O)NCCCN3CCCC3=O)C(=O)N(CCC3=CCCCC3)C1=C[C@H](COCc1ccccc1)O[C@@H]2C,.,0,4,.,.,.
COc1cc(-c2nc(-c3ccc(NC(=O)c4ccc(Br)o4)cc3)no2)cc(OC)c1OC,0,6,-1,21*,-21,-19
COc1cccc(C2c3cc4c(cc3OC(N3CCCC3)C2C)OCO4)c1O (stereo unspecified),0,0,-5,15*,.,.
O=[N+]([O-])c1ccccc1/C=C/C=Nn1c(-c2ccc(F)cc2)n[nH]c1=S,.,-5,-1,.,.,.
CCN(CC)c1nc(Nc2ccccc2)nc(Oc2ccc(C(=O)OC)cc2)n1,0,-1,5,14*,-1,.
CNS(=O)(=O)c1cccc(C(=O)OCC(=O)N2c3ccccc3CC2C)c1 (stereo unspecified),0,-1,2,14*,3,-4
O=C(Nc1cccc(F)c1)Nc1ccccn1,0,1,2,-31,-16,.
CCCCOC(=O)C1CN(c2ccccc2)N=C1C(=O)OCC (stereo unspecified),0,2,4,15*,4,-12
CC(=O)Nc1ccc(NC(=O)CSc2nc3ccccc3nc2N2CCCCC2)cc1,0,-4,-1,-1,2,-3
Cc1cc(=O)n2[nH]c(SCc3ccccc3Cl)nc2n1,0,0,-1,18*,5,3
Cc1cc(C)nc(NC(=O)c2csnn2)c1,0,-3,2,-3,8,2
O=C(CCNS(=O)(=O)c1ccc(Cl)cc1)N1CCOCC1,0,-1,-1,-3,15,-1
O=C1CN(C(=O)CCCc2c[nH]c3ccccc23)c2ccccc2N1,0,0,-7,-1,54*,.
CCOc1cc(C=NN2CCN(Cc3ccc(C)cc3)CC2)ccc1O,.,1,-1,.,.,.
Cc1cc(NC(=O)/C=C/c2cccc(F)c2)n(-c2nc3ccccc3[nH]2)n1,0,-6,6,5,10,26
CCOc1ccc(Br)cc1C(=O)N/N=C/c1ccccn1,0,-3,2,1,-9,-1
O=C(O)c1cccnc1Sc1ccc(Br)cc1,0,-1,3,-1,-19,8
Cc1ccc(S(=O)(=O)N2CC3=C(c4ccccc4)CC4(C)C(=O)C(C)(C)CC4=C3C2)cc1 (stereo unspecified),.,-2,0,.,.,.
COc1ccc2oc(=O)c(/C(C)=N/Nc3nc(-c4cc(C)ccc4C)cs3)cc2c1,0,3,-2,-4,-13,-5
CC1(C)Oc2ccc3ccc(=O)oc3c2/C(=C/Nc2ccccn2)C1=O,0,-3,0,15*,7,.
O=C(CCN1CCC2CCC(C2)C1)c1ccc(F)cc1 (stereo unspecified),1,-3,72*,-1,.,.
Cc1cccc(N2CCN(C(=O)CCN3C(=S)NC(C)(C)CC3C)CC2)c1C (stereo unspecified),0,4,1,1,-2,4
CC(=O)Nc1ccc(NC(=O)CCC(=O)OCC(=O)c2ccc(C)c([N+](=O)[O-])c2)cc1,0,2,-1,-36,8,-16
O=C(CSc1nc2ccccc2c(=O)n1Cc1ccc(C(=O)NC2CC2)cc1)NCc1ccco1,0,7,3,1,61*,9
NC(=S)N/N=C/c1c[nH]c2ccc(OCc3ccccc3)cc12,1,.,.,10*,7,-8
SMILES,aDG glyco act,NPR2 activator,NPR1 activator,NR3A LBD binder,GASC-1 inh,Lipid droplet
COc1ccc(N2C(=O)C3C4C=CC(c5ccccc5)(C3C2=O)C2C(=O)N(c3ccc(OC)cc3)C(=O)C42)cc1 (stereo unspecified),0,-1,3,12*,0,-8
COC(=O)c1ccc(COc2ccccc2/C=C(\C#N)C(=O)Nc2c(C)cc(C)cc2C)cc1,0,-2,-8,17*,-3,-3
O=C(NC1CCCCN(Cc2cccc(C(F)(F)F)c2)C1=O)C1C2CC3CC(C2)CC1C3 (stereo unspecified),.,8,-3,.,.,.
Cc1cccc(Cn2cc(COC(=O)NCC(C)C)nn2)c1,.,10,7,.,.,.
COC(=O)[C@]12C[C@H](CC(=O)N3CCC(c4ccccc4)CC3)C(=O)N(Cc3ccccc3)C1=C[C@H](C1CCCC1)O[C@@H]2C,.,0,-3,.,.,.
Cc1ccc2nc(Cl)c(/C=N/NC(=O)c3ccccc3O)cc2c1,0,-3,1,20*,1,-46
COCCOc1ccc(C(F)(F)F)cc1NC(=O)COC(=O)C12CC3CC(CC(O)(C3)C1)C2,0,2,-2,26*,4,-1
COc1ccc(-n2nc(C#N)c(Cl)cc2=O)cc1,0,1,47*,1,.,.
COc1ccc(CNCC#Cc2ccccc2)cc1,.,1,1,.,.,.
O=C(Nc1ccc2nn(-c3ccccc3)nc2c1)c1ccc2c(c1)OCCO2,1,3,5,21*,9,.
COc1ccc(/C=N/NC(=O)c2ccc(Br)cc2)c(OC)c1,0,-2,-3,1,6,3
O=C(Nc1ccc2c(c1)CCC2)c1cccs1,0,0,-4,-14,-1,2
O=C(N/N=C/c1ccc(F)cc1)c1cc(-c2ccc3c(c2)OCO3)n[nH]1,0,4,11,29*,7,0
O=C(CCNS(=O)(=O)c1ccc(Cl)cc1)N1CCCCCC1,0,0,-1,11*,12,-11
O=C(Cc1cn(Cc2cccc(Cl)c2)c2ccccc12)N1CCCCCC1,0,-13,-14,17*,-5,-39
Cc1ccc(NC(=O)CSc2nnc(NC(=O)C3CC3)s2)cc1,0,-4,-2,2,4,11
COc1ccc(-c2csc(NC(=O)CN3C(=O)CCC3=O)n2)c(OC)c1,0,-5,3,18*,11,14
NS(=O)(=O)c1ccc(Nc2ccc3cc(S(=O)(=O)N4CCCCC4)ccc3n2)cc1,0,-6,1,37*,4,9
COC(=O)[C@]12C[C@H](CC(=O)NCCCCc3ccccc3)C(=O)N(CCc3ccc(OC)c(OC)c3)C1=C[C@H](C(C)(C)C)O[C@@H]2C,.,-2,-5,.,.,.
COc1ccc(CN(C2CC2)S(=O)(=O)c2ccccc2Br)cc1,0,1,-1,13*,.,.
